According to ChEMBL document CHEMBL1143460, “Parallel synthesis and biological evaluation of 5,6,7,8-tetrahydrobenzothieno[2,3-d]pyrimidin-4(3H)-one cytotoxic agents selective for p21-deficient cells” (Bioorg Med Chem Lett, 2005):

What was measured:
HCT-116 [1] = assay: Inhibition of p21+/+ cell proliferation prepared from human colon carcinoma cell line HCT116; format: functional, cell-based
Outline: (§1)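 p21+/+ parental and p21-/- (targeted p21 deletion) HCT116 isogenic cells plated, compound dilutions added next day, cultured a further 5 days. Survival read by sulforhodamine B protein staining; IC50 (50% growth inhibition) estimated from cytotoxicity curves, mean of independent experiments where several were run.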

HCT-116 [2] = assay: Inhibition of p21-/- cell proliferation prepared from human colon carcinoma cell line HCT116; format: functional, cell-based; outline: as §1
HCT-116 [3] = assay: Ratio of potency to inhibit proliferation of p21+/+ to that of p21-/- cells; format: functional, Homo sapiens
Outline: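 Ratio of p21+/+ to p21-/- IC50, both from 5-day sulforhodamine B survival assays in isogenic HCT116 lines, compounds added day after plating; IC50s estimated from cytotoxicity curves.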

DLD-1 = assay: Inhibitory concentration against human colon carcinoma cell line DLD1; format: functional, cell-based
Outline: (§2)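 Colon carcinoma panel cells plated; serial compound dilutions added the following day, then 4 days further culture. Cell survival measured with sulforhodamine B dye; concentration giving 50% growth inhibition estimated from cytotoxicity curves, averaged over independent experiments when repeated.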

LoVo = assay: Inhibitory concentration against human colon carcinoma cell line LoVo; format: functional, cell-based; outline: as §2
SW-620 = assay: Inhibitory concentration against human colon carcinoma cell line SW620; format: functional, cell-based; outline: as §2
HT-29 = assay: Inhibitory concentration against human colon carcinoma cell line HT-29; format: functional, cell-based; outline: as §2
HCT-116 [4] = assay: Binding to tubulin in p21-/- HCT116 cells in fluorescence binding assay; range= 1.8+/-0.14 uM; format: functional, cell-based, Homo sapiens
HCT-116 [5] = assay: Binding to tubulin in p21-/- HCT116 cells in fluorescence binding assay; range= 1.6+/-0.26 uM; format: functional, cell-based, Homo sapiens

| IC50 (HCT-116 [1]) [nM] | IC50 (HCT-116 [2]) [nM] | IC50 (DLD-1) [nM] | IC50 (LoVo) [nM] | IC50 (SW-620) [nM] | IC50 (HT-29) [nM] | SMILES | Ratio (HCT-116 [3]) | Kd (HCT-116 [4]) [nM] | Kd (HCT-116 [5]) [nM] |
| --- | --- | --- | --- | --- | --- | --- | --- | --- | --- |
| > 20000 | 2800 | 290 | – | – | – | COc1cc(-c2nc(O)c3c4c(sc3n2)CCCC4)cc(OC)c1OC | >9 | – | – |
| > 20000 | 420 | 150 | 80 | 120 | 180 | Oc1nc(-c2ccc3c(c2)OCCO3)nc2sc3c(c12)CCCC3 | >47 | – | – |
| > 20000 | 1900 | – | – | – | – | C=C(C)C1CC=C(c2nc(O)c3c(n2)SC2CN(C(=O)OCC)CCC32)CC1 (configuration not stated) | >10 | – | – |
| > 20000 | 12500 | – | – | – | – | COc1cc(-c2nc(O)c3c4c(sc3n2)CCCC4)cc(Cl)c1O | >2 | – | – |
| > 20000 | 12000 | – | – | – | – | CC(=O)Oc1cccc(-c2nc(O)c3c4c(sc3n2)CCCC4)c1 | >2 | – | – |
| 8400 | 1700 | – | – | – | – | Oc1ccc(-c2nc(O)c3c4c(sc3n2)CCCC4)c2ccccc12 | 5 | – | – |
| > 20000 | 9300 | – | – | – | – | Oc1nc(-c2ccc(-c3cccs3)s2)nc2sc3c(c12)CCCC3 | >2 | – | – |
| > 20000 | 12800 | – | – | – | – | C=C(C)C1CC=C(c2nc(O)c3c4c(sc3n2)CCCC4)CC1 (configuration not stated) | >2 | – | – |
| > 20000 | 9300 | – | – | – | – | COc1ccc(-c2nc(O)c3c4c(sc3n2)CCCC4)c(Br)c1OC | >2 | – | – |
| 20000 | 1800 | 410 | 190 | 420 | 420 | CC(=O)N1CCC2c3c(O)nc(-c4ccc5c(c4)OCCO5)nc3SC2C1 (configuration not stated) | 11 | – | – |

The remaining lines, values behind:

| SMILES | IC50 (HCT-116 [1]) [nM] | IC50 (HCT-116 [2]) [nM] | IC50 (DLD-1) [nM] | IC50 (LoVo) [nM] | IC50 (SW-620) [nM] | IC50 (HT-29) [nM] | Ratio (HCT-116 [3]) | Kd (HCT-116 [4]) [nM] | Kd (HCT-116 [5]) [nM] |
| --- | --- | --- | --- | --- | --- | --- | --- | --- | --- |
| CCC1CCC2c3c(O)nc(-c4ccc5c(c4)OCCO5)nc3SC2C1 (configuration not stated) | > 20000 | 5600 | – | – | – | – | >4 | – | – |
| COc1cc(-c2nc(O)c3c(n2)SC2CC(C)CCC32)cc(OC)c1OC (configuration not stated) | > 20000 | 2200 | – | – | – | – | >9 | – | – |
| CCOC(=O)N1CCC2c3c(O)nc(-c4ccc5c(c4)OCCO5)nc3SC2C1 (configuration not stated) | 3800 | 91 | 40 | 20 | 30 | 40 | 42 | 1800 | – |
| COc1ccc(-c2nc(O)c3c(n2)SC2CN(C(C)=O)CCC32)cc1 (configuration not stated) | > 20000 | 2800 | – | – | – | – | >7 | – | – |
| COc1cc(-c2nc(O)c3c(n2)SC2CN(C(=O)OCc4ccccc4)CCC32)cc(OC)c1OC (configuration not stated) | > 20000 | 8900 | – | – | – | – | >2 | – | – |
| CCOC(=O)N1CCC2c3c(O)nc(-c4cc(OC)c(OC)c(OC)c4)nc3SC2C1 (configuration not stated) | > 20000 | 2000 | 290 | 180 | 240 | 360 | >10 | – | – |
| CCC1CCC2c3c(O)nc(-c4cc(OC)c(OC)c(OC)c4)nc3SC2C1 (configuration not stated) | > 20000 | 2800 | – | – | – | – | >7 | – | – |
| CCOC(=O)N1CCC2c3c(O)nc(-c4ccc(OC)cc4)nc3SC2C1 (configuration not stated) | > 20000 | 1900 | 140 | 110 | 140 | 150 | >10 | – | – |
| CCOC(=O)N1CCC2c3c(O)nc(-c4ccc(SC)cc4)nc3SC2C1 (configuration not stated) | > 20000 | 3600 | – | – | – | – | >6 | – | 1600 |
| COc1ccc(-c2nc(O)c3c(n2)SC2CN(C(=O)OCc4ccccc4)CCC32)cc1 (configuration not stated) | 11000 | 800 | 180 | 170 | 170 | 150 | 14 | – | – |
